Laboratory results taken from ChEMBL document CHEMBL4251567 (Eur J Med Chem, 2018).

How the values were obtained:
[1] = target: Histone deacetylase 3 (Homo sapiens) (UniProt O15379); assay: Inhibition of HDAC3 in human HeLa-S3 cell lysates assessed as remaining activity at 5 uM preincubated for 15 mins followed by HDAC-Glo substrate addition measured after 30 to 40 mins by […] relative to control
Outline: (§1)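 Antibody-capture (ELISA-type) assay: HDAC antibody coated in carbonate/bicarbonate buffer pH 9.4, wells blocked with 5% milk in TBST. HeLa-S3 lysate added at 1 mg/mL for HDAC3, 1 h at 4 °C, then washed. Inhibitor in DMSO preincubated 15 min at RT in HDAC-Glo buffer. HDAC-Glo reagent added, luminescence read after 30-40 min. Concentrations are final. Background = no-antibody well; activity given as % of DMSO control.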

[2] = target: Histone deacetylase 2 (Homo sapiens) (UniProt Q92769); assay: Inhibition of HDAC2 in human HeLa-S3 cell lysates assessed as remaining activity at 5 uM preincubated for 15 mins followed by HDAC-Glo substrate addition measured after 30 to 40 mins by […] relative to control
Chain of Histone deacetylase 2 (Homo sapiens) (Q92769 whole entry, canonical isoform): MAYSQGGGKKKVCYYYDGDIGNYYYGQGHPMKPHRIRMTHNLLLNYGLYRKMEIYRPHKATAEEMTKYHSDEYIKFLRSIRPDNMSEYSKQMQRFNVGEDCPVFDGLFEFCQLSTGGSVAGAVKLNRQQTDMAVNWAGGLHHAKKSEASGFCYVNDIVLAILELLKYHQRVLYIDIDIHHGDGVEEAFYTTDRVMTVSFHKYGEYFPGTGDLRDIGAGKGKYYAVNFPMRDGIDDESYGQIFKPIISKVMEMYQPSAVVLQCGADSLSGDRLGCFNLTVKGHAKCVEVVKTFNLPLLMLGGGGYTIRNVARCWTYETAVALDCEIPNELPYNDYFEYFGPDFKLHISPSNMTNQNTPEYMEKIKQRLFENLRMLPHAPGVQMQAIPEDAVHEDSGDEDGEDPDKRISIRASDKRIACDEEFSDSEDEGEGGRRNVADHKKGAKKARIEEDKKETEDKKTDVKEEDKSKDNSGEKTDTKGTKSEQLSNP
Outline: (§2)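 Same antibody-capture format as the other class I isoforms. HeLa-S3 lysate added at 100 μg/mL for HDAC1 and HDAC2, 1 h at 4 °C, then washed. Inhibitor in DMSO preincubated 15 min at RT; HDAC-Glo reagent added and luminescence read after 30-40 min. Concentrations are final. Signal corrected against a well without antibody; activity expressed as % of DMSO control.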

[3] = target: Histone deacetylase 1 (Homo sapiens) (UniProt Q13547); assay: Inhibition of HDAC1 in human HeLa-S3 cell lysates assessed as remaining activity at 1.25 uM preincubated for 15 mins followed by HDAC-Glo substrate addition measured after 30 to 40 mins by […] relative to control
Chain of Histone deacetylase 1 (Homo sapiens) (Q13547 whole entry): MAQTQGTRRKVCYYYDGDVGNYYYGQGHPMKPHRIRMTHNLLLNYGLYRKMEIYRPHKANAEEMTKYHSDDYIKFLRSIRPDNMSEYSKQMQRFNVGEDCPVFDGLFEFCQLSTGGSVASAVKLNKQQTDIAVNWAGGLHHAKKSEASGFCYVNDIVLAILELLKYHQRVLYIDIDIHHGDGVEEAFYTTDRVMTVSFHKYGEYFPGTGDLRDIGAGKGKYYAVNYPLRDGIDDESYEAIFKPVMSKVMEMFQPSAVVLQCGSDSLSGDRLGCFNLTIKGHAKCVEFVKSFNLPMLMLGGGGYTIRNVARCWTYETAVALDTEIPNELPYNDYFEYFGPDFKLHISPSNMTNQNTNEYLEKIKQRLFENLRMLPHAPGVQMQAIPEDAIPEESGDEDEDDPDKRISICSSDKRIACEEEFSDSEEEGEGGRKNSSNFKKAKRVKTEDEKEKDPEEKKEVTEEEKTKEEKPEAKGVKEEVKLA
Outline: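 HDAC1 was captured from HeLa-S3 lysate (100 μg/mL) onto wells precoated with anti-HDAC1 antibody (10 μg/mL, carbonate buffer pH 9.4) and milk-blocked, 1 h at 4 °C, then washed. Inhibitor in DMSO was added in HDAC-Glo buffer for 15 min at room temperature. HDAC-Glo reagent was added and luminescence read after 30-40 min. Concentrations are final. No-antibody background subtracted; % of DMSO control.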

[4] = target: Histone deacetylase 3 (Homo sapiens) (UniProt O15379); assay: Inhibition of HDAC3 in human HeLa-S3 cell lysates assessed as remaining activity at 1.25 uM preincubated for 15 mins followed by HDAC-Glo substrate addition measured after 30 to 40 mins by […] relative to control; outline: as §1
[5] = target: T1, Histone deacetylase (Homo sapiens) (UniProt Q13547+O15379+Q9UBN7+Q92769+Q9UQL6+Q8WUI4+Q9BY41+Q96DB2+P56524+Q9UKV0+Q969S8); assay: Inhibition of HDAC in human HeLa-S3 cell lysates assessed as residual activity at 2.4 x 10^-5 M preincubated for 15 mins followed by HDAC-Glo substrate addition measured after 35 mins by […] relative to control; assay type: protein assay
[6] = target: Histone deacetylase 3 (Homo sapiens) (UniProt O15379); assay: Inhibition of HDAC3 in human HeLa-S3 cell lysates assessed as remaining activity at 8 x 10^-6 M preincubated for 15 mins followed by HDAC-Glo substrate addition measured after 30 to 40 mins by […] relative to control; outline: as §1
[7] = target: Histone deacetylase 2 (Homo sapiens) (UniProt Q92769); assay: Inhibition of HDAC2 in human HeLa-S3 cell lysates assessed as remaining activity at 2 x 10^-6 M preincubated for 15 mins followed by HDAC-Glo substrate addition measured after 30 to 40 mins by fluorimetric method relative to control; outline: as §2
[8] = target: Histone deacetylase 3 (Homo sapiens) (UniProt O15379); assay: Inhibition of HDAC3 in human HeLa-S3 cell lysates assessed as remaining activity at […] preincubated for 15 mins followed by HDAC-Glo substrate addition measured after 30 to 40 mins by […] relative to control
[9] = target: Histone deacetylase 2 (Homo sapiens) (UniProt Q92769); assay: Inhibition of HDAC2 in human HeLa-S3 cell lysates assessed as remaining activity at 8 x 10^-6 M preincubated for 15 mins followed by HDAC-Glo substrate addition measured after 30 to 40 mins by […] relative to control; outline: as §2
[10] = target: T1, Histone deacetylase (Homo sapiens); assay: Inhibition of HDAC in human HeLa-S3 cell lysates assessed as residual activity at 6 x 10^-6 M preincubated for 15 mins followed by HDAC-Glo substrate addition measured after 35 mins by […] relative to control; assay type: protein assay
Outline: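 Lysate (1 μg total protein) in HDAC-Glo buffer was preincubated with inhibitor in DMSO for 15 min at room temperature. HDAC-Glo substrate/developer reagent was added and luminescence read after 35 min. Concentrations are final. Signal corrected for a no-lysate blank; % of DMSO control.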

[11] = target: Histone deacetylase 2 (Homo sapiens) (UniProt Q92769); assay: Inhibition of HDAC2 in human HeLa-S3 cell lysates assessed as remaining activity at 1.6 x 10^-5 M preincubated for 15 mins followed by HDAC-Glo substrate addition measured after 30 to 40 mins by […] relative to control; outline: as §2
[12] = target: T1, Histone deacetylase (Homo sapiens); assay: Inhibition of HDAC in human HeLa-S3 cell lysates assessed as residual activity at 4.8 x 10^-5 M preincubated for 15 mins followed by HDAC-Glo substrate addition measured after 35 mins by […] relative to control; assay type: protein assay
[13] = target: Histone deacetylase 3 (Homo sapiens) (UniProt O15379); assay: Inhibition of HDAC3 in human HeLa-S3 cell lysates assessed as remaining activity at 2 x 10^-6 M preincubated for 15 mins followed by HDAC-Glo substrate addition measured after 30 to 40 mins by […] relative to control; outline: as §1

Chain of Histone deacetylase 3 (Homo sapiens) (O15379 whole entry): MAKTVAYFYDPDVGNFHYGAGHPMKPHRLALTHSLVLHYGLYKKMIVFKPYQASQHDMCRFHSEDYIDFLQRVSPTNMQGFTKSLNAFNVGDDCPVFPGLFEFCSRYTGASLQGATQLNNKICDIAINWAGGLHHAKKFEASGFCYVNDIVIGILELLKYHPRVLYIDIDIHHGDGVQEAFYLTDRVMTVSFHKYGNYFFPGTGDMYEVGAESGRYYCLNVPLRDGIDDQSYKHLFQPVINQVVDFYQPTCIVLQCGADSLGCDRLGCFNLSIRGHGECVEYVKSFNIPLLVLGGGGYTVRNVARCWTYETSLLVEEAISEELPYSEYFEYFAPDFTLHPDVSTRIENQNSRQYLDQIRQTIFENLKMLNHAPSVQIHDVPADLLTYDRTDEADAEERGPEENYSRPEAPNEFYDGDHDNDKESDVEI

O=C(CCC(CCCC(=O)Nc1ccccc1)Cc1ccccc1)NO (racemic)
Activity [1]: 90% | Activity [2]: 92%

CCCCCCC(CCCC(=O)Nc1ccccc1)CCC(=O)NO (stereo not drawn)
Activity [3]: 97% | Activity [4]: 100%

CCC(CCCC(=O)Nc1ccccc1)CCC(=O)NO (stereo not drawn)
Activity [5]: 31% | Activity [6]: 52% | Activity [7]: 69% | Activity [8]: 71% | Activity [9]: 34% | Activity [10]: 82% | Activity [11]: 23% | Activity [12]: 12% | Activity [13]: 71%
